Reference: ChEMBL document CHEMBL1157078, “Cytotoxic activities of several geranyl-substituted flavanones” (J Nat Prod, 2010)

Experiments:
CCRF-CEM = experiment: Cytotoxicity against human CEM cells assessed as viable cells after 72 hrs by calcein AM assay; assay type: functional, cell-based
How it was run: (§1)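 Cells kept in DMEM with 10% FBS, L-glutamine and antibiotics at 37 °C, 5% CO2, and seeded at about 1.25×10^5 cells/mL, then left 3 h to stabilize. Six 3-fold dilutions were added in triplicate (final 100 to 0.4 μM, DMSO ≤0.6%) for 72 h. Viable cells were stained with 2 μM calcein AM for 1 h and fluorescence read at 485/538 nm. EC50 came from dose-response curves of three independent measurements, ±SD.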

THP-1 = experiment: Cytotoxicity against human THP1 cells after 72 hrs by erythosin B staining method; assay type: functional, cell-based; settings: THP-1, 72 h
How it was run: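 THP-1 cells from ECACC, kept in RPMI with 10% FBS, 2% L-glutamine and 1% penicillin/streptomycin at 37 °C, 5% CO2. Compounds in DMSO were added at five increasing concentrations and cells incubated 72 h. Cells were mixed 1:1 with 0.1% erythrosin B in PBS (pH 7.2-7.4), and unstained (viable) and red (nonviable) cells counted by hemocytometer. EC50 came from dose-response curves of three independent measurements, ±SD.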

U-266 = experiment: Cytotoxicity against human U266 cells assessed as viable cells after 72 hrs by calcein AM assay; assay type: functional, cell-based; settings: U-266, 72 h; how it was run: as §1
HeLa = experiment: Cytotoxicity against human HeLa cells assessed as viable cells after 72 hrs by calcein AM assay; assay type: functional, cell-based; how it was run: as §1
MCF7 = experiment: Cytotoxicity against human MCF7 cells assessed as viable cells after 72 hrs by calcein AM assay; assay type: functional, cell-based; settings: MCF7, 72 h; how it was run: as §1
BJ = experiment: Cytotoxicity against human BJ cells assessed as viable cells after 72 hrs by calcein AM assay; assay type: cell-based; how it was run: as §1
RPMI-8226 = experiment: Cytotoxicity against human RPMI8226 cells assessed as viable cells after 72 hrs by calcein AM assay; assay type: functional, cell-based; settings: RPMI-8226, 72 h; how it was run: as §1

Row | Compound | EC50 (CCRF-CEM) | EC50 (THP-1) | EC50 (U-266) | EC50 (HeLa) | EC50 (MCF7) | EC50 (BJ) | EC50 (RPMI-8226)
1 | CC(C)=CCC/C(C)=C/Cc1c(O)cc2c(c1O)C(=O)C[C@@H](c1cc(O)cc(O)c1)O2 | 12.3 µM | 8.5 µM | 1.9 µM | 6.3 µM | < 10 µM | 7.5 µM | 7.1 µM
2 | COc1cc(O)c([C@@H]2CC(=O)c3c(O)cc(O)cc3O2)cc1C/C=C(\C)CCC=C(C)C | > 10 µM | > 10 µM | > 10 µM | > 10 µM | > 10 µM | > 10 µM | > 10 µM
3 | COc1cc([C@@H]2CC(=O)c3c(cc(O)c(C/C=C(\C)CCC=C(C)C)c3O)O2)ccc1O | < 10 µM | < 10 µM | < 10 µM | 9.2 µM | < 10 µM | < 10 µM | < 10 µM
4 | COc1cc([C@H]2Oc3cc(O)c(C/C=C(\C)CCC=C(C)C)c(O)c3C(=O)[C@@H]2O)ccc1O | > 10 µM | > 10 µM | > 10 µM | > 10 µM | > 10 µM | > 10 µM | > 10 µM
5 | COc1cc([C@@H]2CC(=O)c3c(cc(O)c(C/C=C(\C)CCC=C(C)C)c3O)O2)cc(O)c1O | < 10 µM | < 10 µM | 5.5 µM | 7.4 µM | < 10 µM | 4.7 µM | 7.3 µM
6 | COc1cc([C@@H]2CC(=O)c3c(cc(O)c(C/C=C(\C)CCC=C(C)C)c3O)O2)cc(OC)c1O | > 10 µM | > 10 µM | > 10 µM | > 10 µM | > 10 µM | > 10 µM | > 10 µM
7 | CC(C)=CCC/C(C)=C/Cc1cc(C2CC(=O)c3c(O)cc(O)cc3O2)c(O)cc1O (racemic) [KUWANON E] | > 10 µM | > 10 µM | > 10 µM | > 10 µM | > 10 µM | > 10 µM | > 10 µM
8 | O=C1c2c(O)cc(O)cc2O[C@H](c2ccc(O)c(O)c2)[C@H]1O [(+)-TAXIFOLIN] | > 10 µM | > 10 µM | > 10 µM | > 10 µM | > 10 µM | > 10 µM | > 10 µM
9 | CC(C)=CCC/C(C)=C/Cc1c(O)cc2c(c1O)C(=O)C[C@@H](c1ccc(O)cc1)O2 [BONANNIONE A] | 11.6 µM | > 10 µM | > 10 µM | > 10 µM | > 10 µM | > 10 µM | > 10 µM
10 | CC[C@@]1(O)C(=O)OCc2c1cc1n(c2=O)Cc2cc3ccccc3nc2-1 [CAMPTOTHECIN] |  | 0.16 µM |  |  |  |  | 
11 | CCOC(=O)NC1=C(N2CC2)C(=O)C(NC(=O)OCC)=C(N2CC2)C1=O [DIAZIQUONE] | 0.86 µM |  | 2.8 µM | 6.4 µM | 4 µM | < 10 µM | 3.4 µM
12 | COc1ccc([C@@H]2CC(=O)c3c(O)cc(O)cc3O2)cc1O [HESPERETIN] | > 10 µM | > 10 µM | > 10 µM | > 10 µM | > 10 µM | > 10 µM | > 10 µM
13 | O=C1C[C@@H](c2ccc(O)cc2)Oc2cc(O)cc(O)c21 [NARINGENIN] | > 10 µM | > 10 µM | > 10 µM | > 10 µM | > 10 µM | > 10 µM | > 10 µM
14 | CC(C)=CCC/C(C)=C/Cc1c(O)cc2c(c1O)C(=O)C[C@@H](c1ccc(O)c(O)c1)O2 [NYMPHAEOL A] | 3.2 µM | < 10 µM | 2.4 µM | < 10 µM | < 10 µM | 5.9 µM | < 10 µM
15 | CC[C@H](CO)Nc1nc(NCc2ccccc2O)c2ncn(C(C)C)c2n1 [OLOMOUCINE II] | 8.1 µM |  | 7.2 µM | 9.9 µM | 4.6 µM | 5.4 µM | 6 µM
16 | COc1cc([C@@H]2CC(=O)c3c(cc(O)c(C/C=C(\C)C/C=C/C(C)(C)O)c3O)O2)ccc1O [TOMENTODIPLACONE B] | > 10 µM | > 10 µM | > 10 µM | > 10 µM | > 10 µM | > 10 µM | > 10 µM
17 | C=C(C)C(O)CC/C(C)=C/Cc1c(O)cc2c(c1O)C(=O)C[C@@H](c1ccc(O)c(OC)c1)O2 (stereo partly specified) [TOMENTODIPLACONE] | > 10 µM | > 10 µM | > 10 µM | > 10 µM | > 10 µM | > 10 µM | > 10 µM
